From ChEMBL document CHEMBL1136006, “New PET imaging agent for the serotonin transporter: [(18)F]ACF (2-[(2-amino-4-chloro-5-fluorophenyl)thio]-N,N-dimethyl-benzenmethanamine)” (J Med Chem, 2002) come the findings set out here.

By Ki is commonly meant the equilibrium dissociation constant of an inhibitor or competing ligand from its target. Read a low Ki as higher affinity.

In experiment [1] the target is T1, Sodium-dependent noradrenaline transporter (Homo sapiens, UniProt P23975). The experiment can be described thus: Selectivity for norepinephrine transporter.
T1 sequence (P23975 whole entry, looked up): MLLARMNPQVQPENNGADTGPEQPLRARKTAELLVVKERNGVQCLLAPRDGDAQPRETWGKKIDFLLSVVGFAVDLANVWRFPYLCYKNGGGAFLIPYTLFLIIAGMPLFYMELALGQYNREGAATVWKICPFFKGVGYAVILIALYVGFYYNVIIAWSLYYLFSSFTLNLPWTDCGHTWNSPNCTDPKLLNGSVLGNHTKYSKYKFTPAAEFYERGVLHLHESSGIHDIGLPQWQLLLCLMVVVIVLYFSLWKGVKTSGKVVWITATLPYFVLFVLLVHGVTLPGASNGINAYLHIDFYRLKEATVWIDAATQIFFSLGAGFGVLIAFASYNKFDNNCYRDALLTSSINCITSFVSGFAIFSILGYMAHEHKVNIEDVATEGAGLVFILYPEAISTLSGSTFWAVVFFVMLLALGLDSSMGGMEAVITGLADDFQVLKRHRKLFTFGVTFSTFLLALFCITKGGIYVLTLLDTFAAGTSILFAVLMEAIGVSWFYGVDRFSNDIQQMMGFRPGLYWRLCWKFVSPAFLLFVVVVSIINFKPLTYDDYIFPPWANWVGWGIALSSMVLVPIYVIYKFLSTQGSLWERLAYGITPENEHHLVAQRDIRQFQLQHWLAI
For experiment [2], the target named is T2, Sodium-dependent serotonin transporter (Rattus norvegicus, UniProt P31652). The experiment can be described thus: Inhibition of 5-HT reuptake (SERT) in rat brain synaptosomes. Type of experiment: subcellular.
T2 sequence (P31652 whole entry): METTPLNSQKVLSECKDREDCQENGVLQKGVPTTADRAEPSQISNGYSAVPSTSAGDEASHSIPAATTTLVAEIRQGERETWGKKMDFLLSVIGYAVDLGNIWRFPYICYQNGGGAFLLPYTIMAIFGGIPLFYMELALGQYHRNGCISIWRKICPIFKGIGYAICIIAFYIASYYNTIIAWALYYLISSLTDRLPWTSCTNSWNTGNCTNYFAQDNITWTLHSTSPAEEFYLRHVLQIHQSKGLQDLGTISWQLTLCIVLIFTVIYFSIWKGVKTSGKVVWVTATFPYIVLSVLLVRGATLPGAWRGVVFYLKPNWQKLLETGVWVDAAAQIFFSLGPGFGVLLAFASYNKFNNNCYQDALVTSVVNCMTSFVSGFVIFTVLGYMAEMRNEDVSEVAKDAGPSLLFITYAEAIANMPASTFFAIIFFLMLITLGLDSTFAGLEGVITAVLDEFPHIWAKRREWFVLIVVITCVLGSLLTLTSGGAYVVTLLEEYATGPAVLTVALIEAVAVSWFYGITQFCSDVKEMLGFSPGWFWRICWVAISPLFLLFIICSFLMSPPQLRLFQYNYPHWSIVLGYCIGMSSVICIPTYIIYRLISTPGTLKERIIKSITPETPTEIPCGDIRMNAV
Experiment [3] addresses Sodium-dependent dopamine transporter (Rattus norvegicus) (UniProt P23977). The experiment can be described thus: Selectivity for Dopamine transporter; No inhibition.
The target in experiment [4] is T2, Sodium-dependent serotonin transporter. As to the kind of experiment: In vitro binding affinity in LLC-PK1 cells by SERT binding assay by using [125I]IDAM as a radioligand. Type of experiment: cell-based. In short, it runs like this:
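LLC-PK1 membrane homogenates overexpressing SERT. Incubated with 0.4 nM [125I]IDAM and 8–10 competitor concentrations (10^-10 to 10^-5 M) in 50 mM Tris-HCl pH 7.4, 120 mM NaCl, 0.1% BSA for 1 h at room temperature. Nonspecific binding defined with 1 μM IDAM. Filter-bound activity gamma-counted, nonlinear regression. Mean ± SEM, three determinations in duplicate.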

Experiment [5] has as its target T1, Sodium-dependent noradrenaline transporter. The experiment can be described thus: In vitro binding affinity in LLC-PK1 cells by Norepinephrine transporter binding assay by using [125I]-IPT as a radioligand. Type of experiment: cell-based. In short, it runs like this:
(§1)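 LLC-PK1 cell membrane homogenates overexpressing DAT or NET. Incubated with 0.4 nM [125I]IPT and 8–10 competitor concentrations (10^-10 to 10^-5 M) in 50 mM Tris-HCl pH 7.4, 120 mM NaCl, 0.1% BSA for 1 h at room temperature. Nonspecific binding defined with 10 μM CFT. Filtered, gamma-counted, nonlinear regression. Mean ± SEM of three determinations in duplicate.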

For experiment [6], the target named is Sodium-dependent dopamine transporter (Rattus norvegicus, UniProt P23977). As to the kind of experiment: In vitro binding affinity in LLC-PK1 cells by Dopamine transporter binding assay by using [125I]IPT as a radioligand. In kind it is cell-based. In short, it runs like this:
as §1

The source made the active and inactive calls. No cut-off for these calls is given here.

Sodium-dependent dopamine transporter, sequence (P23977 whole entry): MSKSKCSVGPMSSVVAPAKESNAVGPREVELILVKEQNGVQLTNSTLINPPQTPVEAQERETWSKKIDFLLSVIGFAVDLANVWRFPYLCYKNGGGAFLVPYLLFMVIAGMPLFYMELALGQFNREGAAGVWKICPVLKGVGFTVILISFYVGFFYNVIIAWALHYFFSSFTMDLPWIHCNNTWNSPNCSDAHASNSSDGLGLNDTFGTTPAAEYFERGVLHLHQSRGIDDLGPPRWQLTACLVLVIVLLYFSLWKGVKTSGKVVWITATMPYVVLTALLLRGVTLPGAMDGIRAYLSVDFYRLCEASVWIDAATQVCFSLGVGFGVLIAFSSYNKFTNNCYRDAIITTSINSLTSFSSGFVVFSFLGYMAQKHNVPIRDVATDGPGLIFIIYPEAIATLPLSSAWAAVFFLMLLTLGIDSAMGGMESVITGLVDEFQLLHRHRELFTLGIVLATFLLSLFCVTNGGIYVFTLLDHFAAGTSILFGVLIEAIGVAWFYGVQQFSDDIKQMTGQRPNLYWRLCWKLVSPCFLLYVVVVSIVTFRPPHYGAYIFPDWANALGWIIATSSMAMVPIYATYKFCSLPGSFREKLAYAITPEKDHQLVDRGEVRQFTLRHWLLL
Sodium-dependent dopamine transporter (Rattus norvegicus), sequence (P23977 whole entry): as above

As for `CN(C)Cc1ccccc1Sc1ccc(Cl)cc1CO`, the figures for the Ki in experiment [1] and in experiment [2] were 55 nM and 2.1 nM, respectively. Moreover, the NI result in experiment [3] is “inactive”.

In the case of `Cc1ccc(Sc2ccccc2CN(C)C)c(N)c1`, the affinity in experiment [4] corresponds to a Ki of 1.1 nM.

As for `CN(C)Cc1ccccc1Sc1cc(F)c(Cl)cc1[N+](=O)[O-]`, the Ki in experiment [5] was found to be 2810 nM; in experiment [6] it was 31900 nM; in experiment [4], 4.16 nM.

With `CN(C)C(=O)c1ccccc1Sc1cc(N)c(Cl)cc1[N+](=O)[O-]`, the results for the Ki in experiment [5], in experiment [6] and in experiment [4] were 15000 nM, 3050 nM and 2.39 nM, respectively.

As for `COc1ccc(Sc2ccccc2CN(C)C)c(N)c1`, affinity in experiment [4] was put at a Ki of 1.1 nM.

For `CN(C)Cc1ccccc1Sc1ccc(I)cc1N`, the Ki in experiment [5] and in experiment [6] was 699 nM throughout.

On to `CN(C)Cc1ccccc1Sc1ccc(CF)cc1N`, for which, in experiment [4], the Ki is 1.1 nM.
